We go through nine molecules from ChEMBL document CHEMBL1146211, “Conformationally constrained analogues of diacylglycerol (DAG). 28. DAG-dioxolanones reveal a new additional interaction site in the C1b domain of PKC delta” (J Med Chem, 2007).

In test [1] the target is Protein kinase C delta type (Mus musculus) (UniProt P28867). The test can be described thus: Ratio of Ki for mouse PKCdelta C1b Q27E mutant to Ki for mouse wild type C1b domain of PKCdelta.
The target in test [2] is Protein kinase C delta type (Mus musculus, UniProt P28867, Q257E). The test can be described thus: Displacement of [3H]PDBu from mouse PKCdelta C1b Q27E mutant expressed in Escherichia coli. An outline of the steps: (§1)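 Competitive displacement of [3H]PDBu from GST-tagged C1 domains of PKCδ (expressed in E. coli, IPTG-induced, spin-purified, stored in 30% glycerol at -70 °C). 18 °C for 10 min, PEG precipitation on ice, scintillation counting of pellet and supernatant. Ki from the lab's standard method. Three independent experiments.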

For test [3], the target named is T1, Protein kinase C delta type (Mus musculus, UniProt P28867). The experiment in a line: Binding affinity to mouse PKC delta C1a Q27E mutant expressed in Escherichia coli. An outline of the steps:
as §1

Test [4] has as its target T1, Protein kinase C delta type. The experiment in a line: Binding affinity to mouse wild-type PKCdelta C1a expressed in Escherichia coli. An outline of the steps:
as §1

In test [5] the target is Protein kinase C delta type (Mus musculus) (UniProt P28867). The experiment in a line: Effect on membrane translocation of PKCdelta-GFP Q257E mutant in CHOK1 cells at 20 uM after 1 hr. Type of test: functional, cell-based. The note with it: CHO-K1. An outline of the steps: (§2)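 CHO-K1 cells grown at 37 °C, 5% CO2 in F-12 with 10% FBS and penicillin/streptomycin, transfected with GFP-fused PKCδ (wild type or Q257E); imaged 24 h later. Live confocal time series (488 nm excitation, 522/32 emission) in a perfusion chamber at 37 °C after ligand addition (test compound 20 µM; PMA 1 µM). Plasma- and internal-membrane GFP redistribution assessed visually.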

For test [6], the target named is T1, Protein kinase C delta type. The test can be described thus: Displacement of [3H]PDBu from mouse wild type C1b domain of PKCdelta expressed in Escherichia coli. An outline of the steps: as §1
Test [7] has as its target Protein kinase C delta type (Mus musculus) (UniProt P28867). The test can be described thus: Effect on membrane translocation of wildype full length PKCdelta-GFP in CHOK1 cells at 20 uM within 5 mins. It is filed as functional, cell-based. The conditions noted are these: CHO-K1. An outline of the steps:
as §2

Test [8] concerns the target Protein kinase C alpha type (Mus musculus, UniProt P20444). The test can be described thus: Displacement of [3H]PDBu from mouse recombinant PKCalpha expressed in Escherichia coli. The gist of the method:
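Recombinant full-length mouse PKCα, partially purified, is tested for competitive displacement of [3H]PDBu with phosphatidylserine (100 µg/mL), 4 mg/mL bovine IgG and 50 mM Tris-HCl pH 7.4. Incubation is 37 °C for 5 min, followed by polyethylene glycol precipitation on ice and scintillation counting of bound and free label. Ki is calculated by the lab's standard method, averaged over three independent experiments.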

The structures appear in SMILES notation. The source made the active and inactive calls. The calls are words filed in the database; no cut-off is given here.

T1 sequence (P28867 whole entry): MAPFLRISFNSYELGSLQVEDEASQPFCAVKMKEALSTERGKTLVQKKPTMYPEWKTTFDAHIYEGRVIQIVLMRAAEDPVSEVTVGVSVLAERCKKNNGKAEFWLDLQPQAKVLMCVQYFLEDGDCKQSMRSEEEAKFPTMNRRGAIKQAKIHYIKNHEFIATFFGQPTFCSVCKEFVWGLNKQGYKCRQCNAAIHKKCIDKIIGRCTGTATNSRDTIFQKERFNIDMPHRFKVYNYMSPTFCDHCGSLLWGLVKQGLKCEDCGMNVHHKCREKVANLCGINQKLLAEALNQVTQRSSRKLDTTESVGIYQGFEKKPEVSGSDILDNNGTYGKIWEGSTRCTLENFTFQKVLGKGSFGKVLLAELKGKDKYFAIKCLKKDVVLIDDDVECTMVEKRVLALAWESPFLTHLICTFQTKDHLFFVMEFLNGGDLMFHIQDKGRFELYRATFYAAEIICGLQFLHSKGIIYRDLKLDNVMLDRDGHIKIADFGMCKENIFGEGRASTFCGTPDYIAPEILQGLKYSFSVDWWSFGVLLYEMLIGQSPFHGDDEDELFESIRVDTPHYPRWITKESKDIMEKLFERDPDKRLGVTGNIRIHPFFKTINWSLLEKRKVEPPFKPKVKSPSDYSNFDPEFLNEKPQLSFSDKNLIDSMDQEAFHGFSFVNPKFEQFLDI
Sequence of Protein kinase C delta type (Mus musculus) (P28867 whole entry, looked up, the tested form may be a part): as the sequence (P28867 whole entry) above
Sequence of Protein kinase C delta type (Mus musculus, UniProt P28867, Q257E) (P28867 whole entry Q257E, the tested form may be a part): as the sequence (P28867 whole entry) above, with Q257E counted along it

`CC(C)CC(C/C=C1/OC(CO)(COC(=O)C(C)(C)C)OC1=O)CC(C)C` (centres undefined): the Ratio Ki in test [1] is 3070. Also, the Ki in test [2] amounted to 2510 nM; in test [3] it was 1570 nM; in test [4], 4.31 nM; in test [6] it was 0.82 nM. In test [5], the result was inactive. Besides, the outcome in test [7] was Active.
Turning to `CC(C)C/C=C1/OC(CO)(COC(=O)CC(CC(C)C)CC(C)C)OC1=O` (centres undefined), the Ratio Ki in test [1] was determined as 1910. Moreover, the inhibition constant Ki in test [2] is 1720 nM; in test [6] it was 0.9 nM.
With `CC(C)CC(CC=C1OC(CO)(COC(=O)C(C)(C)C)OC1=O)CC(C)C` (centres undefined), in test [8], the Ki was 6.41 nM.
With `CC(C)C/C=C1/CC(CO)(COC(=O)CC(CC(C)C)CC(C)C)OC1=O` (centres undefined), the inhibition constant (Ki) in test [8] is 3.07 nM; in test [2], 73.7 nM; in test [6], 2.13 nM. In addition, in test [1], the Ratio Ki was found to be 35.
The matching figures for `CC(C)CC(=O)OCC1(CO)C/C(=C/CC(CC(C)C)CC(C)C)C(=O)O1` (centres undefined): 3.49 nM, 53 nM, 0.96 nM and 55.
`CCCC(=O)O[C@@H]1[C@@H](C)[C@@]2(O)[C@@H](C=C(CO)C[C@]3(O)C(=O)C(C)=C[C@@H]23)[C@@H]2C(C)(C)[C@]12OC(=O)CCC`: the figures for the Ki in test [2] and in test [6] were 6.2 nM and 0.33 nM, respectively. The figures for the Kd in test [3] and in test [4] were 383 nM and 2.04 nM, respectively.
On to `CC(C)CC=C1OC(CO)(COC(=O)CC(CC(C)C)CC(C)C)OC1=O` (centres undefined), for which the Ki in test [8] is 5.78 nM.
`CC(C)CC(=O)OCC1(CO)OC(=O)/C(=C\CC(CC(C)C)CC(C)C)O1` (centres undefined): the Ki in test [8] was 19.8 nM; in test [2], 3460 nM; in test [6], 2.82 nM. Besides, in test [1], the Ratio Ki was found to be 1230.
For the molecule `CC(C)CC(C/C=C1/CC(CO)(COC(=O)C(C)(C)C)OC1=O)CC(C)C` (centres undefined), the inhibitory constant (Ki) came out at 2.9 nM in test [8]; 44.8 nM in test [2]; 476 nM in test [3]; 1.21 nM in test [4]; 1.15 nM in test [6]. Further, the Ratio Ki in test [1] was 39.
